Compounds with a hit are over-represented: about 2.2% of the library has one in this group of screens.
EBI2 block: blocks human EBI2 receptor beta-arrestin signaling | EBI2 beta-arrestin recruitment, luminescence, 7a,25-OHC stimulated | inhibition, % at 5 µM | P32249 | 360,000 tested, 0.81% active; in the data active = inhibition above about 38%;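 note: enzyme fragment complementation signal reports receptor beta-arrestin coupling in cells; 0% = agonist plus DMSO wells and 100% = wells without agonist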
APJ ag: activates the human apelin receptor APJ; P35414; CHO-K1 APJ PathHunter beta-arrestin, luminescence; 0% DMSO wells, 100% apelin; activation, % at 20 µM; 330,000 tested, 0.11% active;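 active = activation more than six SD over the plate average, tested at 20 µM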;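 note: 0% = DMSO alone and 100% = apelin-13 at 10 nM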
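Assay system – PathHunter CHO-K1 APJ (AGTRL-1) beta-arrestin reporter cells · Compound – one dose, 20 µM compound, 1% DMSO · Timing – compound 90 min 25 °C, reagent 1 h · Measured by – luminescence from split beta-galactosidase complementation, Galacton Star/Emerald II substrate · Measure – beta-arrestin recruitment to APJ as agonist activity, luminescent signal · Benchmarks – DMSO vs Apelin-13 10 nM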
CCR6 antagonist: CCR6 (human) receptor antagonism; P51684; CHO-K1 CCR6 PathHunter beta-arrestin, luminescence, CCL20-stimulated; inhibition, % at 20 µM; 340,000 tested, 0.49% active; AID 493098;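 active = compounds whose inhibition of the agonist-driven luminescence signal at 20 µM reaches about 50%, limit read from the data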;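 note: cells stimulated with CCL20 at 14 nM final; plate controls were DMSO with CCL20 for no effect and DMSO without agonist for full effect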
Target sequence (P51684 whole entry, looked up): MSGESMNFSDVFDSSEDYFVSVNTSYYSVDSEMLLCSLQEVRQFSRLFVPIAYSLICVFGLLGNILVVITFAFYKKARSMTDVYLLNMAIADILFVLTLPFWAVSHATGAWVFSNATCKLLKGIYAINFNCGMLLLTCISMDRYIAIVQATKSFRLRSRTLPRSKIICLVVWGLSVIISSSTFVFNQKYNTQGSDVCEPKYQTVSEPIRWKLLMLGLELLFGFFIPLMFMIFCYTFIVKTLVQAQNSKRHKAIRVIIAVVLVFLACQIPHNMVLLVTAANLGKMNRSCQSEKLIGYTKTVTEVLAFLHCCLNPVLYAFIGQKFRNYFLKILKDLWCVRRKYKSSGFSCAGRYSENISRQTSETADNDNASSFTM
CXCR6 inh: CXCR6 (human) receptor inhibition; O00574; CHO-K1 PathHunter CXCR6 beta-arrestin, luminescence; inhibition, % at 20 µM; 360,000 tested, 0.36% active; AID 602244; in the data active = inhibition above about 34%, passing the limit was not always enough;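 note: antagonist mode with CXCL16 agonist at 10 nM final; 0% = 10 nM CXCL16 with DMSO and 100% = unstimulated wells without agonist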
APJ antagonist: blocks the human apelin receptor APJ; P35414; CHO-K1 APJ beta-arrestin complementation, luminescence; inhibition, % at 20 µM; 330,000 tested, 0.32% active;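 active = inhibition above about 40% at 20 µM, limit read from the data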;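 note: cells challenged with 10 nM apelin-13 agonist together with compound; plate controls were apelin-13 plus DMSO wells for no effect and DMSO wells lacking apelin-13 for full effect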
m5-HT2A agonist: agonists of mouse serotonin 5-HT2A receptor (HTR2A); P35363; CHO-K1 mHTR2A beta-arrestin complementation, luminescence; percent of 30 µM serotonin response; activation, % at 7.6 µM; 360,000 tested, 0.66% active;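 active = activation above a run cutoff, the mean activation of all tested compounds plus 3 SD, cut at about 14% in these data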;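 note: 0% = plate median of compound wells and 100% = 30 µM serotonin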
Starred values were filed as active, the others as inactive; x = no result given.

SMILES | EBI2 block | APJ ag | CCR6 antagonist | CXCR6 inh | APJ antagonist | m5-HT2A agonist
N#Cc1ccc(-c2cccnc2)nc1SCC(=O)c1ccccc1 | 40* | 0 | 10 | 7 | -21 | 0
COc1ccccc1C(=O)O/N=C(\N)c1ccccc1Cl | -14 | 3 | -9 | -6 | -38 | 3
COc1ccc(Cc2c(-c3ccccc3)nc3c4ccccc4ccn23)c(C)c1 | 1 | x | x | 1 | x | 1
Cc1cc(/C=N/n2c(COc3ccccc3C)nc3ccccc3c2=O)c(O)c([N+](=O)[O-])c1 | 21 | -5 | 59* | 18 | 26 | 2
O=c1nc2s/c(=C\c3ccc(-c4ccccc4[N+](=O)[O-])o3)c(=O)n2nc1-c1ccccc1 | -6 | x | 58* | 0 | x | -3
O=C1OCCC1=COCCCCCCOC=C1CCOC1=O | -4 | x | x | -6 | x | 2
CC(=O)[C@]1(O)Cc2c(O)c3c(c(O)c2[C@@H](O[C@H]2C[C@H](N)[C@H](O)[C@H](C)O2)C1)C(=O)c1ccccc1C3=O | x | -3 | 81* | x | 36 | x
O=C(N/N=C/c1cc(Cl)ccc1O)c1ccncc1 | 50* | 10 | -2 | -9 | -40 | -14
COC(=O)C1=NN(C(=O)c2cccc(Br)c2)C(O)(c2ccc(Cl)cc2)C1 (centres undefined) | -19 | 0 | x | 45* | 5 | -1
CC(C)C(=O)Nc1ccc(Nc2ccccc2)cc1 | 6 | -4 | 10 | 5 | 8 | -4
CCOC(=O)COc1ccc2ccccc2c1/C=C/[N+](=O)[O-] | 21 | x | 75* | 17 | x | 0
CN(C)CCCN(C(=O)CCc1ccccc1)c1nc2ccc(F)cc2s1 | 1 | -2 | 6 | -6 | 6 | -6
CCCn1c(=S)[nH]c2cc(C(=O)N3CCc4ccccc4C3)ccc2c1=O | -6 | 1 | 13 | 2 | 8 | 5
CCCCCCCC(=O)NNC(=O)c1ccc([N+](=O)[O-])cc1 | 3 | 3 | -45 | 2 | -47 | 0
O=C(Nc1cccc(Cl)c1)c1cc(N=Nc2ccc([N+](=O)[O-])cc2Cl)ccc1O | 13 | -11 | 100* | 64* | 56* | 0
COc1cc(C(=O)NC2CC(C)CC(C)(C)C2)cc(OC)c1OC (centres undefined) | 2 | x | x | -1 | x | 0
Nc1ncnc2c1ncn2[C@@H]1O[C@H](CNC(=O)[C@@H](N)Cc2ccc(C(=O)c3ccccc3)cc2)[C@@H](O)[C@H]1O | -3 | x | x | -5 | x | -5
Cc1ccc(C(C#N)c2ccc(C(=O)c3ccc(F)cc3)cc2)cc1 (centres undefined) | 28 | -5 | 1 | 0 | 26 | -7
CCc1ccc(C(=O)COC(=O)CNC(=O)Cc2ccccc2)cc1 | 9 | -3 | -2 | -5 | -1 | 14
CC(C)(C)N(Cc1ccccc1)C(=O)CSc1nnc(CNc2ccc(F)cc2)o1 | 47* | -2 | -5 | -2 | -2 | 1
CN(C)c1ccc(N=Nc2ccccc2C(=O)OCC(=O)NCC2CCCCC2)cc1 | 21 | -8 | 54* | 17 | 22 | -8
CCn1c(CNC(=O)COc2ccc(C(C)C)cc2)nnc1SCC(=O)Nc1ccccc1F | -1 | -2 | -12 | 0 | 9 | 1
CCOc1ccc(C(=O)NC(=S)Nc2ccc(NC(=O)c3ccco3)c(C)c2)cc1[N+](=O)[O-] | 2 | -5 | 50* | 24 | 27 | 0
CSc1ccc(Cn2c(C)c(C(=O)NCc3ccc4c(c3)OCO4)sc2=O)cc1 | 14 | x | x | 5 | x | -4
Cc1ccc(S(=O)(=O)N2[C@H](CC(=O)c3ccc(F)cc3)OC[C@@H]2C)cc1 | 9 | x | x | x | x | -4
SMILES | EBI2 block | APJ ag | CCR6 antagonist | CXCR6 inh | APJ antagonist | m5-HT2A agonist
CCOC(=O)c1ccc(NC(=O)c2nc[nH]c2C(=O)N[C@H](C)CO)cc1 | -10 | x | x | -10 | x | -4
O=[N+]([O-])c1ccc2c(c1Nc1ccccc1)=NC1(CCCCC1)N=2 | 66* | 6 | -7 | 12 | 4 | 1
COc1cc(/C=C2/C(=O)NN(c3cccc(Cl)c3)C2=O)cc(OC)c1O | 6 | -8 | 52* | 39 | 34 | 0
C(=N\Nc1nc(-c2ccccc2)cs1)/c1ccco1 | -14 | 10* | -18 | -16 | -54 | -1
O=C(OCC(=O)c1ccc(S(=O)(=O)N2CCCC2)cc1)C1=COCCO1 | 1 | -9 | 53* | 27 | 27 | -1
O=C(CCCN1C(=O)/C(=C/c2ccccc2Cl)SC1=S)NNC(=O)c1ccc(Cl)cc1 | 60* | -3 | 17 | 8 | -1 | 0
COc1ccc(CCNC(=S)Nc2ccc(C(C)C)cc2)cc1 | 24 | -1 | 15 | -5 | 0 | -7
Oc1ccc(N=Nc2ccc3c(c2)OCO3)c2ccccc12 | x | -12 | x | x | 58* | x
Cc1cccnc1C(NC(=O)C1CCN(CCCc2ccccc2)CC1)c1ccc(F)cc1 (centres undefined) | -7 | x | x | 8 | x | -2
O=C1NC[C@H](CCCCN2CCN(CCC3CCCCC3)C(=O)C2=O)N(CC2CCCCC2)C1=O | -6 | x | x | 1 | x | -3
CC1(C(=O)NS(=O)(=O)Cc2ccccc2C(F)(F)F)CCN1C(=O)c1ccco1 (centres undefined) | 0 | x | x | -7 | x | 3
O=C(N/N=C/c1cc([N+](=O)[O-])cc([N+](=O)[O-])c1O)C(O)(c1ccccc1)c1ccccc1 | 7 | -5 | 32 | 39* | 24 | -4
COC(=O)C1=C(C(=O)OC)SC(=C2C(=S)C(C)(C)N(C(=O)CC(C)C)c3ccccc32)S1 | 56* | -1 | 49 | 31 | 37 | 1
O=C(Nc1ccon1)c1ccc(N2CCCCC2)c([N+](=O)[O-])c1 | -8 | -1 | 28 | -4 | 10 | -6
COc1ccc(C(=O)/C=C/c2cc(OC)c(O)c(OC)c2)c(F)c1 | 11 | -1 | 51* | 21 | -4 | -7
CCO[C@@H]1OC(C(=O)N2CCN(Cc3ccc4c(c3)OCO4)CC2)=C[C@H](c2ccc(Br)cc2)[C@H]1CCCO | 29 | -12 | 51* | 36 | -3 | -13
CCc1nc2ccc(C(=O)NCCc3ccccn3)cn2c1N(CCC(C)C)CCN(C)C | -2 | x | x | 8 | x | 1
O=C(NC1CCCC1)C1C(c2ccc(C(F)(F)F)cc2)=Nc2ccccc2N1C(=O)c1cc2ccccc2[nH]1 (centres undefined) | 7 | x | x | x | x | -4
Oc1cccc(-c2ccc3nccn3c2)c1 | 0 | x | x | -2 | x | -2
CC(C)(C)Cc1c(-c2ccc(C#N)cc2)nc2c(Cl)cc(C(F)(F)F)cn12 | -15 | x | x | -6 | x | 5
COc1cccc(C(=O)Nc2ccc3c(cc2=O)[C@@H](NC(C)=O)CCc2cc(OC)c(OC)c(OC)c2-3)c1 | 12 | -1 | -1 | 5 | 3 | 16*
CSCCC(C(=O)Nc1c(C)cccc1C)N1CCN(C/C=C/c2ccccc2)CC1 (centres undefined) | 14 | x | x | 6 | x | -6

Screens deposited in PubChem by several laboratories.
